Among the data in the RNAGym collection of RNA variant scans (doi:10.1126/science.aae0568) are yeast fitness values, retold here.

B1: tRNA (parent)
chain: GUUCCGUUGGCGUAAUGGUAACGCGUCUCCCUCCUAAGGAGAAGACUGCGGGUUCGAGUCCCGUACGGAACG

Fewer inactive variants are shown than the library holds. Some results are limits rather than exact numbers.

This data set covers variants of B1. The data set can be described thus: yeast fitness relative to wild type (ratio to wild type); higher = fitter; tRNA-Arg(CCU), competitive growth, 37 C, YPD. The procedure, abridged:
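Genotype frequency changes were the basis for Darwinian fitness relative to wild type. The frequencies came from 100-nucleotide paired-end sequencing of gene amplicons from the start population and each end population of pooled yeast strains with tRNA-Arg(CCU) gene variants at the native locus. Competition ran in YPD at 37°C for 24 hours in six replicates, genotypes needed ≥ 100 starting reads, and estimates < 0.5 were set to 0.5.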
In the case of GUUCCGUUGGCGUAAUGGUAUCGCGUCUCCCUCCUAAGGAGAAGACUGCGGGUCCGAGUCCCGUACGGAACG [A21U U54C], the yeast fitness came out at 0.703.

As for GUUCCGUUGGCGUAAUGGUAACGCGUCUGACUCCUAAGGAGAAGACUGCGGGUUCGAGUCCCGUACGGAACG [C29G C30A], the yeast fitness worked out at 0.585.

Turning to GUUCCGUUGGCGUAAUGGUAACGCGUCUCACUCCUAAGGAGAAGACUGCGGGUUCAAGUCCCGUAGGGAACG [C30A G56A C66G], the yeast fitness is ≤ 0.5.

For GUUCCGUGGGCGUAAUGGUAACGCGUCUCCCUCCUAAGGAGAAGACUGUGGGUUUGAGUCCCGUACGGAACG [U8G C49U C55U], the yeast fitness amounted to 0.549.

As to GAUCCGUUGGCGUAAUGGUAACGCGUCUACCUCCUAAGGAGGAGACUGCGGGUACGAGUGCCGUACGAAACG [U2A C29A A42G U54A C60G G68A], the yeast fitness was ≤ 0.5.

Consider GUUCCAUUGGCGUCAUGGUAACGCGUCUCCCUCCUAUGGAGAAGACUGCGGGUUCGAGUCCCGUACGGAACG [G6A A14C A37U], for which the yeast fitness came to 0.689.

With GUUCCGUUGGCGUGAUGGUAACGCGUCUCCCUCCUAAGGACAAGAAUGCGGGUUCGAGUCCCGUACGGAACG [A14G G41C C46A], the yeast fitness came to 0.791.

As for GUUCCGUUGGCGUAAUGGUAACGCGGCUCCCUGCAAAGGAGAAGACUGCGGGUUUGAGUCCCGUCCGGAACG [U26G C33G U35A C55U A65C], the yeast fitness is ≤ 0.5.

As to GUUCGGUGGGCGUAAUGGUAACGCGUCUCCCUCCUAAGGAGAAGACUGCGGGUUCGAGUCCCAUACGGAACG [C5G U8G G63A], the yeast fitness is ≤ 0.5.

On to GUUCCGUUGGCGCAAUGGUAACGCGUCUCCCUCCUAAGGAGUAGACUGCGGGUCCGAGUCCCGUCCGGAACG [U13C A42U U54C A65C], for which the yeast fitness is ≤ 0.5.

For GUUCCGUUGGAGUACUGGUAACGAGUAUCCCUCCUAAGGACAAGACUGCGGGUUCGAGUCCCGUACGGAACG [C11A A15C C24A C27A G41C], the yeast fitness is 0.583.

For GUUCCGAUGGCGUAAUGGUAACGCGUCUCCCUCAUAAGGAGAAAAUUGCGGGUUCGAGUCCCGUACGGACCG [U7A C34A G44A C46U A70C], the yeast fitness is ≤ 0.5.

GCUCCGUUGGCGUAAUGGUAGCGCGUCUCCCUCCUAAGGAGAAGACUGCGGGUUCGAGUCCCGUACGGAACG [U2C A21G]: the yeast fitness was 0.975.

On to GUUCCGUUGGGGUAACGGUAAUGCGUCUCCCUCCUAAGGAGAAGACUGCGGGUUCGAGUCCCGUACGUAACG [C11G U16C C22U G68U], for which the yeast fitness was ≤ 0.5.

In the case of GUUCCGUUGGCGUAAUGGUAGCGCGCGUCCCUCCUAAGGAGAAGACUCCGGGUUCGAGUCCCGUACAGAACG [A21G U26C C27G G48C G67A], the yeast fitness was ≤ 0.5.

As to GUUCCGUUGGCGUAACGGUAAAGCGUCUCCCUCCUAAGGAGAAGACUGCGGGCUCGAGUCCCGUACGGAACG [U16C C22A U53C], the yeast fitness was 0.629.

Take GUUCCGUUGGCGUAAUGGUAACGCGUCUCCCUCCUAAGCAGAAGACUGCGGGCUCGAGUCCCGUACGGAACG [G39C U53C]: the yeast fitness came out at 0.747.

With GUUCCGUUGGCGUAAUGGUAACGCGUCUCCCUCCUAAGGAGAAGACAACGGGUUCGAGUCCCGUACGGAUCG [U47A G48A A70U], the yeast fitness came to 0.748.

Regarding GUUCAGUUGGCGUACUGGUAACGCGUCUACCUCCUAAGAAGAAGACUGCGGGUUCGAGUGCCGUACGGAGCG [C5A A15C C29A G39A C60G A70G], the yeast fitness is ≤ 0.5.

In the case of GUCCCGUUGGCGAAAUGGUAACGCGUCUCCUUCCUAAGGAAAAGACUGCGGGUUCGCGUCCCGUACGGAUCG [U3C U13A C31U G41A A57C A70U], the yeast fitness is ≤ 0.5.

For the variant GUUCCGUUGGCGUAAUGGUAACGCGUGUCCAUCCUAAGGAGAAGACUGCGGGUUCGUGUCCCGUACGGAACG [C27G C31A A57U], the yeast fitness turned out to be 0.573.

On to GUACGGUUGGCGUAAUGGUAACGCGUCUCCCUCCUAAGGAGAAGACUGCGGGUUCUAGUCCCGUACGGAACG [U3A C5G G56U], for which the yeast fitness was ≤ 0.5.

For the variant GUUCCGUUGGCGUGGUGGUAACGCGUCUCCCUCCCAAGGAGAAGACUGCGGGUUCGAGUCCCGUACGGAACG [A14G A15G U35C], the yeast fitness stood at 0.572.

GUUCCGUUAGAGUAAUGGUAACGCGUCUCCCUCCUAAGGUGAAGACUCCGGGUUUGAGUCGCGUACGGAACG [G9A C11A A40U G48C C55U C61G]: the yeast fitness was ≤ 0.5.

GUUCCGUUGGGGUGAUAGUAACGCGUCUCCCUCCUAGGGAGAAGACUCCGGGUUCGAGUCCUGUAGGGAGCG [C11G A14G G17A A37G G48C C62U C66G A70G]: the yeast fitness was ≤ 0.5.

For the variant GUUCUGUUGGCGUAAUGGUAACGCGUCUCCGUUCUAAGGAGAAGACUGCGGGUUCGAGUCCCGUACGGAACG [C5U C31G C33U], the yeast fitness stood at 0.522.

Turning to GUUCCGUUGGCGUAAUGGUAACGAGUCUGCCUCCUAAGGAGACGACUGCGGGUUCGAGUCCCGUACGGACCG [C24A C29G A43C A70C], the yeast fitness was ≤ 0.5.

In the case of GUUCCGUAGGCGUAAUGGUAACGGGUCUCCCUCCUAAGGGGAAGACUGUGGGUUCCAGUCCCGUACGGAACG [U8A C24G A40G C49U G56C], the yeast fitness is ≤ 0.5.

As to GUUCCGUUGGCGUAAUGGUAAGGCGUGUCCGUCCUAAGGAGAAGACUGCGGGUUCGAGUCCCGUACGGAACG [C22G C27G C31G], the yeast fitness came to 0.571.

On to GUUCCGUUGGCGUAAUGGUAACGCGUCUCCCUCUUAAGGAGAAGACUGCGGGUUCGACUCCCGUACGGUACG [C34U G58C A69U], for which the yeast fitness was ≤ 0.5.

Consider GUUCCGUUGGCGUAAUGGUAACGCGUCUCCCUCGUAAGGACAAGACUGUGGGUUCGAGUCCCGUACGGAACG [C34G G41C C49U], for which the yeast fitness was found to be 0.684.

Turning to GUUUCGUUGGAGUAAUGGUAACGCGUCUCCCUCCUACGGAGAAGACUGCGGGUUCGAGUCCCGUAAGGAACG [C4U C11A A37C C66A], the yeast fitness stood at 0.535.

Turning to GUUCCGUUGACGUAAUGGAAACGCGUCUCCCUCCUAAGGAGAACACUGCGGGUUCGAGUCCCGUACCGAACG [G10A U19A G44C G67C], the yeast fitness was determined as 0.52.

Take GUUUCGUUGGCGUAAUGGAAACGCGUCUCGCUCCUCAGGAGAAGACCGCGGGUUCGAGUCCCGUACGGAACG [C4U U19A C30G A36C U47C]: the yeast fitness is ≤ 0.5.

As to GCUCCGUUGGCGUAAUGGUAACGCGUCUCCCUCCUAAGGAGAAGACAGCGGGUUCGAGUCCUGUACGGAACG [U2C U47A C62U], the yeast fitness came out at 0.531.

Turning to GUUCCGUUGCCAUAAUGGUAAAGGGUCUCCCUCCUAAGGAGAAGACUGCGGGAUCGAGUCCCGUACGGAACG [G10C G12A C22A C24G U53A], the yeast fitness was ≤ 0.5.

As to GUUCGGUUGGCGGAAUGGUAACGCGUGUCACUCCUAAGGAGAAGACUGCGGGUUCGAGUCCCGUACGGAACG [C5G U13G C27G C30A], the yeast fitness is ≤ 0.5.
